The whole screen tested about 3,500 compounds, of which about 1,000 (29%) were called active. Only a sample is shown. Values without a mark were called inactive.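 Rule for the calls: active = activation above its plate's cutoff, the mean activation of tested wells plus 3 SD (cut at about 7.9% in these data); inactive = the rest.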

The nature of the test: BRM-dependent MMTV reporter reactivation – cell-based, luminescence, triplicate, confirmation (AID 652260). As to conditions: MG213 cells, MMTV-luciferase with dexamethasone, overnight, at 9.1 µM, hits give high values, DMSO wells 0%, reference activator 100%, MG213 cells expressing E1A, Rb sequestered. The procedure, abridged:
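material = MG213 cells (E1A-transduced) carrying MMTV-luciferase reporter | amount = 600 cells in each well | probe or stimulus = 0.1 µM dexamethasone stimulus | dosing = 9.1 µM single dose | timing = one-day dexamethasone pre-induction, 24 h compound exposure at 37 °C | detection = OneGlo luciferase luminescence after 15 min at room temperature | evaluation = normalized percent activation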
With `CCC1CCC/C1=N\NC(=O)c1ccc(Cl)cc1` (stereo not drawn), the activation was 2.31%.
On to `CN(C)CCNC(=O)c1cccc(-c2cnc3c(NC=O)cc(-c4cccc(C(F)(F)F)c4)cn23)c1`, for which the activation was -12.7%.
For the molecule `Cc1ccccc1C1=N/C(=C/c2cccnc2)C(=O)O1`, the activation was 0.02%.
Then `Cc1ccnc(NC(=O)C2CCN(S(=O)(=O)c3c(C)c(C)cc(C)c3C)CC2)c1`, with -0.54%.
Then `Fc1ccc(/C=N/Nc2nc(-c3cccnc3)nc3ccccc23)cc1`, with 4.27%; and `CC(C)(C)NC(=O)C(CCc1ccccc1)n1c(=O)c(-c2ccccc2)nc2ccccc21` (stereo not drawn), with 8.75% (active); and `CC(C)C[C@H]1CNC(=O)C(=O)N1C[C@H]1CCCN1C[C@H](Cc1ccc(O)cc1)N1C[C@H](CC(C)C)N(CC2CCCCCC2)C(=O)C1=O`, with -0.79%.
Then `COc1ccc(C(=O)Nc2ccc3c(c2)OCO3)cc1OC`, with 7.86% (active).
For the molecule `COc1ccc(Cn2c(C)c(C)c(C#N)c2NC(=O)Nc2ccc(F)cc2)cc1`, the activation is 4.61%.
In the case of `COc1ccc(/C=C/C(=O)Nc2ccc(C34CC5CC(CC(O)(C5)C3)C4)cc2)cc1OC` it was 15.3% (active); in that of `COc1ccc(C)cc1S(=O)(=O)N(CC(=O)Nc1cccc([N+](=O)[O-])c1)c1ccc(C)cc1`, 0.21%.
In the case of `Cn1c(-c2ccc(F)cc2)cc2onc(-c3ccccc3Cl)c2c1=O` it was -3.34%; in that of `CC(C)(C)C(=O)CSc1nc2ccccc2o1`, 6.81%; in that of `CCc1cc2c(=O)c(-c3ccon3)c(N)oc2cc1OC`, 14% (active).
`CCCOc1ccc(-c2nc(N)n[nH]2)cc1`: the activation was 4.15%.
In the case of `CCN(CC)CCNC(=O)c1ccc(NC(=O)c2cc(-c3ccncc3)nc3ccccc23)cc1` it was 5.3%; in that of `O=C1Cc2cc(S(=O)(=O)Nc3cccc(F)c3)ccc2N1`, 0.74%; in that of `CC(=O)c1cccc(-c2cnc3c(NC=O)cc(-c4ccc(N5CCN(C)CC5)cc4)cn23)c1`, 16.5% (active).
With `Cc1ccc(F)c(NC(=O)CCc2ccccc2)c1`, the activation is 5.33%.
In the case of `Cn1sc(=O)c2cc(S(=O)(=O)NC3CC3)ccc21` it was -1.88%; in that of `CCCCCCOC(=O)NCC(O)c1ccccc1` (stereo not drawn), 12.4% (active); in that of `Cc1cc(-n2cnc(-c3cn(C)nc3C)n2)no1`, 3.17%.
On to `O=C(O)c1cccc(N=NN2CCCCCC2)c1`, for which the activation is 12.5% (active).
As to `COc1cccc(C(=O)Nc2nc3ccc(S(C)(=O)=O)cc3s2)c1`, the activation is 2.8%.
Then `Cc1cc(C)n2nc(CNS(=O)(=O)c3c(F)c(F)c(F)c(F)c3F)nc2n1`, with 19.1% (active); and `Cc1cc(=O)[nH]c(N/N=C/c2ccc3c(c2)OCCO3)n1`, with 7.09%; and `Cc1ccc(NC(=O)c2cnc(SCC(=O)NCC3CCCO3)n(C)c2=O)cc1` (stereo not drawn), with 9.35% (active).
Then `Cc1ccsc1C(=O)N/N=C/c1ccc([N+](=O)[O-])cc1`, with 6.1%; and `CCCCNC(=O)C1CCC(CNS(=O)(=O)c2ccc(NC(C)=O)cc2)CC1` (stereo not drawn), with -3.14%.
Then `CN(C)CCNC(=O)c1ccc(Cl)c2cc3ccccc3nc12`, with -13.7%; and `c1ccc2cc3c(NCCN4CCOCC4)ccnc3cc2c1`, with 34.6% (active).
With `CCOc1cc(NC(=S)NCCCOC)c(OCC)cc1NC(=O)c1ccco1`, the activation is -1.02%.
Then `COc1ccc(-c2cc(-c3ccc(N)cc3)nc(N)c2C#N)cc1OC`, with -1.93%; and `CC(=O)Nc1cc(-c2ccc(N3CCN(C)CC3)cc2)cn2c(-c3ccc(F)cc3)cnc12`, with 17.5% (active).
Then `Cn1c2ccc(F)cc2c2nnc(NN)nc21`, with -1.11%; and `CCc1c(C)c2ccc(OC3CCCCC3=O)cc2oc1=O` (stereo not drawn), with 12.2% (active).
As for `O=C(C1CCC1)N1CCN(S(=O)(=O)c2ccc([N+](=O)[O-])cc2)CC1`, the activation was 0.04%.
In the case of `O=C(Nc1ccc(NC(=O)c2cccs2)cn1)c1ccco1` it was 2.8%; in that of `COc1ccc(CC2c3cc(OC)c(OC)cc3CC[N+]2(C)CCC(=O)OCCCCCOC(=O)CC[N+]2(C)CCc3cc(OC)c(OC)cc3C2Cc2ccc(OC)c(OC)c2)cc1OC` (stereo not drawn), 8.77% (active); in that of `Oc1cccc2ccc(/C=C/c3ccc(Br)s3)nc12`, 12.9% (active).
Then `Cc1cc(C)nc(Nc2n[nH]c(-c3ccccc3N)n2)n1`, with 5.41%; and `CN(C)C(CNC(=O)c1ccc(OCc2cn3ccccc3n2)cc1)c1ccco1` (stereo not drawn), with 2.21%.
Then `Cc1noc(C)c1S(=O)(=O)N(C)C[C@H]1Oc2c(NC(=O)Nc3ccc4c(c3)OCO4)cccc2C(=O)N([C@H](C)CO)C[C@@H]1C`, with -2.45%.
As for `O=c1c2c(nc3n1CCCCC3)sc1c(O)cccc12`, the activation is 15.2% (active).
Then `N#Cc1ccccc1NC(=O)c1cccc(COc2ccc(Cl)cc2Cl)c1`, with 4.05%.
Turning to `O=C(N[C@H]1CC[C@H](CC(=O)N2CCCCC2)O[C@@H]1CO)c1cccc(F)c1`, the activation is 0.05%.
Then `Cc1cc(C(=O)NNC(=S)Nc2ccccc2C)cs1`, with 3.37%.
In the case of `C=CC(=O)OCCOCCOCCOCCOC(=O)C=C` it was 7.95% (active); in that of `CC(=O)Oc1ccc(C(=O)Nc2nccs2)cc1`, 6.25%.
Then `COc1ccc(-c2csc(Cc3nc(O)cs3)n2)cc1`, with -15.4%; and `CC(C)(C)c1ccc(NC(=O)NCc2ccco2)cc1`, with 14.5% (active).
`Cc1ccsc1-c1nc(CSCC(=O)NCCN2CCCC2)c(C)o1`: the activation was -0.08%.
As for `CC1(C(=O)NS(=O)(=O)C2CC2)CCCN(C(=O)CSc2ccccc2)C1` (stereo not drawn), the activation is 1.21%.
For the molecule `Cc1ccc(C(=O)CSc2ccccc2C(=O)O)cc1`, the activation is 16.1% (active).
In the case of `Cc1ccc(C(=O)NNC(=O)c2cccs2)cc1` it was 1.93%; in that of `O=C(O)c1ccc(COc2c(F)c(F)cc(F)c2F)o1`, -2.71%; in that of `O=C(Nc1cccc([N+](=O)[O-])c1)N1CCc2ccccc2C1`, 5.56%.
In the case of `O=C(c1cccs1)C1C(c2ccc(Br)cc2)NC(=S)NC1(O)C(F)(F)F` (stereo not drawn) it was 5.35%; in that of `COc1cccc(C(=O)Nc2cc3c(cc2Br)OCCCO3)c1`, 9.25% (active).
In the case of `O=C(Nc1cc(=O)[nH]c2ncnn12)c1ccccc1Cl` it was 3.68%; in that of `CN(C)S(=O)(=O)c1ccc2oc(SCC(=O)Nc3ccccc3F)nc2c1`, 7.95% (active).
On to `CCCSC(=S)NC1CCS(=O)(=O)C1` (stereo not drawn), for which the activation is -0.53%.
In the case of `COC(=O)C1C(=O)c2c([nH]c(C(=O)OCCSC)c2C)CC1C` (stereo not drawn) it was 6.36%; in that of `COc1c(O)cc2oc(-c3ccc(O)c(O)c3)cc(=O)c2c1O`, 12.6% (active); in that of `O=C(CCCc1ccccc1)NCc1ccccc1`, 8.8% (active).
In the case of `Cc1cc(-c2n[nH]c(=S)n2/N=C/C(Br)=C/c2ccccc2)n[nH]1` it was 2.39%.
In the case of `O=C(NC1CCCC1)C(=O)c1c[nH]c2ccccc12` it was 4.82%; in that of `O=C(NCc1ccccn1)c1cnc2sccn2c1=O`, 1.34%; in that of `O=C(NCC1CCCO1)c1cc2c(s1)CCCC2` (stereo not drawn), 11% (active).
Take `C/C(CC(=O)NC(C)(C)C)=N\NC(=O)c1ccco1`: the activation was 5.29%.
In the case of `CC1CCCCN1C(=S)NCc1ccccc1` (stereo not drawn) it was 0.99%.
In the case of `Cc1ccccc1C#CC1=CC(=O)CC(C)(C)C1`, the activation is 1%.
Then `COc1ccc(S(=O)(=O)NC(C)C(=O)N2CCCCCC2)cc1` (stereo not drawn), with -2.64%; and `Cc1ccnc(Nc2nc3ccccc3s2)n1`, with 10% (active).
Then `Cc1cc(O)c(NC(=O)c2ccc(C)c([N+](=O)[O-])c2)cc1C`, with 5.6%.
Then `CC(=O)c1ccc(NC(=O)c2sc3nc4n(c(=O)c3c2C)CCCCC4)cc1`, with -0.4%; and `CCCn1c(=O)c2ccccc2n2c(SCC(=O)/C(C#N)=C(\C)N)nnc12`, with 3.09%; and `C=C1C(=O)[C@]23C[C@H]1CCC2[C@@]1(C)C(C[C@@H]3O)[C@](C)(C(=O)O)CC[C@@H]1O` (stereo partly drawn), with 28.4% (active).
Regarding `Cc1cccc(-n2c(O)c(C=Nc3ccccc3N)c(=O)[nH]c2=O)c1`, the activation is 11.1% (active).
In the case of `CCOC(=O)Nc1ccc(NC(=O)OCC)cc1`, the activation was -0.46%.
In the case of `Cc1nc(-c2nnc(SCC(=O)Nc3cc(C(F)(F)F)cc(C(F)(F)F)c3)n2C)cs1` it was -3.07%.
Then `Cc1ccc(-c2nc3ccc(Cl)cn3c2Cc2ccccc2)cc1`, with 3.06%; and `COc1ccc(-c2cc3ncccc3cn2)cc1`, with 8.92% (active).
Then `Cn1cccc1/C=N/NC(=O)c1ccc(OC(F)(F)C(F)F)cc1`, with 3.85%.
Consider `COc1ccc2nc(/N=C(\N)NC(=O)Nc3ccccc3)nc(C)c2c1`, for which the activation is 2.85%.
In the case of `CC1CCCCC1NC(=O)CN1CCC(O)(c2ccc3c(c2)OCO3)CC1` (stereo not drawn) it was -0.84%; in that of `CCCCc1ccc(NC(=S)N2CCCC(CO)C2)cc1` (stereo not drawn), 6.12%.
In the case of `COc1ccc2ccccc2c1CNCc1ccccn1` it was 0.73%; in that of `Cc1ccc(O)c(CNc2nc3ccccc3n2C)c1`, 9.22% (active).
In the case of `COC(=O)c1sc(-c2ccc(C(C)(C)C)cc2)cc1NC(=O)/C=C/C(=O)O` it was -3.23%; in that of `COc1cccc(OCCOc2cccc(/C=N/n3cnnc3)c2)c1`, 3.85%.
On to `C1=C(CCNc2ncnc3c2cnn3-c2ccccc2)CCCC1`, for which the activation is 3.15%.
In the case of `CN(C)C(=S)N=c1ssc(=S)n1Cc1ccco1` it was 15.4% (active); in that of `CC(C)Cc1nnc(NC(=O)CCNC(=O)c2ccccc2Cl)s1`, -0.13%; in that of `Cc1ccc(-c2c(C)n([O-])c3c([n+]2=O)CCC3)cc1`, 6.67%.
Then `O=[N+]([O-])c1ccc2c(c1)Nc1nc3ccccc3nc1N2`, with 24.9% (active); and `COc1cc(/C=N/NC(=O)c2ccccc2)ccc1OS(=O)(=O)c1ccccc1`, with 3.32%; and `CC(=O)Nc1ccc(Nc2c3ccccc3nc3ccccc23)cc1`, with 43% (active).

For the origin of these results see PubChem BioAssay AID652260 (The Scripps Research Institute Molecular Screening Center, 2013).
